In ChEMBL document CHEMBL1121928, “Pyrazolo[3,4-d]pyrimidine ribonucleosides as anticoccidials. 1. Synthesis and activity of some nucleosides of purines and 4-(alkylthio)pyrazolo[3,4-d]pyrimidines” (J Med Chem, 1982):

What was measured:
[1] = test system: Eimeria tenella; experiment: Inhibition Eimeria tenella growth; type: functional; conditions: read-out: MEC
Procedure, shortened: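 E. tenella (Weybridge strain) grown in vitro in embryonic chick liver cells. Toxicity to the host liver cells was scored in the same culture system.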

[2] = species: Gallus gallus; experiment: Number of chicks cleared of Eimeria tenella lesions out of a group of 5 when given in a diet of 400 ppm; type: functional
Procedure, shortened: (§1)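 One-week-old chicks were given a simultaneous infection of E. tenella (Weybridge strain) and E. acervulina (Ongar strain). Infection took place 1 day after medication began. Compound was mixed into the diet and fed ad libitum until the end of the test.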

[3] = species: Gallus gallus; experiment: Number of chicks cleared of eimeria tenella lesions out of a group of 5 when given in the diet at 25 p.p.m.; type: functional; procedure, shortened: as §1
[4] = species: Gallus gallus; experiment: Number of chicks cleared of eimeria tenella lesions out of a group of 5 when given in the diet at 200 ppm; type: functional
Procedure, shortened: (§2)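 One-week-old chicks infected with E. tenella (Weybridge strain) together with E. acervulina (Ongar strain) one day after medication began. Compound mixed into the diet and fed ad libitum until the end of the test.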

[5] = species: Gallus gallus; experiment: Number of chicks cleared of eimeria tenella lesions out of a group of 5 when given in the diet at 100 ppm; type: functional; procedure, shortened: as §1
[6] = species: Gallus gallus; experiment: Number of chicks cleared of eimeria tenella lesions out of a group of 5 when given in the diet at 50 p.p.m.; type: functional; procedure, shortened: as §1
[7] = species: Gallus gallus; experiment: Number of chicks cleared of eimeria tenella lesions out of a group of 5 when given in the diet at 200 p.p.m.; type: functional; procedure, shortened: as §1
[8] = species: Gallus gallus; experiment: Number of chicks out of a group of five that died due to toxicity when given in the diet at 100 ppm; type: organism-based; conditions: chicken, in vivo, po; procedure, shortened: as §2
[9] = species: Gallus gallus; experiment: Number of chicks cleared of eimeria tenella lesions out of a group of 5 when given in the diet at 400 p.p.m.; type: functional; procedure, shortened: as §1
[10] = species: Gallus gallus; experiment: Number of chicks out of a group of five that died due to toxicity when given in the diet at 400 ppm; type: organism-based; conditions: chicken, in vivo, po; procedure, shortened: as §2
[11] = species: Gallus gallus; experiment: Number of chicks cleared of eimeria tenella lesions out of a group of 5 when given in the diet at 100 p.p.m.; type: functional; procedure, shortened: as §1
[12] = species: Gallus gallus; experiment: Number of chicks out of a group of five that died due to toxicity when given in the diet at 200 ppm; type: organism-based; conditions: chicken, in vivo, po; procedure, shortened: as §2
[13] = species: Gallus gallus; experiment: Number of chicks cleared of eimeria tenella lesions out of a group of 5 when given in the diet at 400 ppm; type: functional; procedure, shortened: as §1

Structure (SMILES): CSc1ncnc2[nH]cnc12
- minimal effective concentration [1]: > 20 µg/mL

Structure (SMILES): CSc1[nH]cnc2nncc1-2
- minimal effective concentration [1]: 20 µg/mL

Structure (SMILES): CSc1ncnc2c1ncn2[C@@H]1O[C@H](CO)[C@@H](O)[C@@H]1O
- minimal effective concentration [1]: > 20 µg/mL

Structure (SMILES): CCCCCSc1ncnc2[nH]cnc12
- minimal effective concentration [1]: 20 µg/mL

Structure (SMILES): CSc1nc(N)nc2c1ncn2[C@@H]1O[C@H](CO)[C@@H](O)[C@H]1O
- minimal effective concentration [1]: 50 µg/mL

Structure (SMILES): CSc1ncnc2c1ncn2[C@H]1C[C@H](O)[C@@H](CO)O1
- minimal effective concentration [1]: 50 µg/mL

Structure (SMILES): CSc1ncnc2c1nnn2[C@@H]1O[C@H](CO)[C@@H](O)[C@H]1O
- minimal effective concentration [1]: 1.25 µg/mL

Structure (SMILES): CCSc1[nH]cnc2ncnc1-2
- minimal effective concentration [1]: > 20 µg/mL

Structure (SMILES): CCCCCSc1[nH]cnc2nncc1-2
- minimal effective concentration [1]: 5 µg/mL

Structure (SMILES): CCSc1[nH]cnc2nncc1-2
- No. of chicks [2]: 0

Structure (SMILES): CSc1ncnc2c1ncn2[C@@H]1O[C@H](CO)[C@@H](O)[C@H]1O
- minimal effective concentration [1]: 0.31 µg/mL

Structure (SMILES): CCSc1ncnc2c1ncn2[C@@H]1O[C@H](CO)[C@@H](O)[C@H]1O
- minimal effective concentration [1]: 1.25 µg/mL

Structure (SMILES): C/C=C/CSc1ncnc2c1cnn2C1O[C@H](CO)[C@@H](O)[C@H]1O (stereo partly specified)
- No. of chicks [3]: 0
- No. of chicks [4]: 5
- No. of chicks [5]: 4
- No. of chicks [6]: 0
- minimal effective concentration [1]: 0.019 µg/mL

Structure (SMILES): OC[C@H]1OC(n2ncc3c(S)ncnc32)[C@H](O)[C@@H]1O (stereo partly specified)
- No. of chicks [7]: 2
- minimal effective concentration [1]: 0.31 µg/mL

Structure (SMILES): CSc1ncnc2c1cnn2C1O[C@H](CO)[C@@H](O)[C@H]1O (stereo partly specified)
- No. of chicks [8]: 1
- No. of chicks [9]: 1
- No. of chicks [3]: 0
- No. of chicks [10]: 4
- No. of chicks [11]: 2
- No. of chicks [12]: 2
- No. of chicks [7]: 3
- No. of chicks [6]: 2
- minimal effective concentration [1]: 0.03 µg/mL

Structure (SMILES): OC[C@H]1OC(n2ncc3cncnc32)[C@H](O)[C@@H]1O (stereo partly specified)
- No. of chicks [7]: 1
- minimal effective concentration [1]: 1.3 µg/mL

Structure (SMILES): C=CCSc1ncnc2c1cnn2C1O[C@H](CO)[C@@H](O)[C@H]1O (stereo partly specified)
- No. of chicks [3]: 1
- No. of chicks [4]: 5
- No. of chicks [5]: 5
- No. of chicks [6]: 2
- minimal effective concentration [1]: 0.019 µg/mL

Structure (SMILES): CSc1nccc2c1ncn2C1O[C@H](CO)[C@@H](O)[C@H]1O (stereo partly specified)
- minimal effective concentration [1]: > 20 µg/mL

Structure (SMILES): CSc1nc(C)nc2c1ncn2C1O[C@H](CO)[C@@H](O)[C@H]1O (stereo partly specified)
- minimal effective concentration [1]: > 25 µg/mL

Structure (SMILES): CCSc1ncnc2c1cnn2C1O[C@H](CO)[C@@H](O)[C@H]1O (stereo partly specified)
- No. of chicks [3]: 2
- No. of chicks [11]: 5
- No. of chicks [7]: 5
- No. of chicks [6]: 5
- minimal effective concentration [1]: 0.31 µg/mL

Structure (SMILES): COC(=O)CSc1ncnc2c1cnn2C1O[C@H](CO)[C@@H](O)[C@H]1O (stereo partly specified)
- No. of chicks [4]: 0
- minimal effective concentration [1]: 20 µg/mL

Structure (SMILES): CCCCCSc1ncnc2c1ncn2C1O[C@H](CO)[C@@H](O)[C@H]1O (stereo partly specified)
- minimal effective concentration [1]: > 50 µg/mL

Structure (SMILES): OC[C@H]1OC(n2ncc3c(SC4CCCC4)ncnc32)[C@H](O)[C@@H]1O (stereo partly specified)
- No. of chicks [4]: 1
- minimal effective concentration [1]: 5 µg/mL

Structure (SMILES): CCCCCSc1ncnc2c1cnn2C1O[C@H](CO)[C@@H](O)[C@H]1O (stereo partly specified)
- No. of chicks [3]: 0
- No. of chicks [4]: 5
- No. of chicks [5]: 3
- No. of chicks [6]: 0
- minimal effective concentration [1]: 0.31 µg/mL

Structure (SMILES): CCCCSc1ncnc2c1cnn2C1O[C@H](CO)[C@@H](O)[C@H]1O (stereo partly specified)
- No. of chicks [3]: 0
- No. of chicks [4]: 5
- No. of chicks [5]: 1
- No. of chicks [6]: 0
- minimal effective concentration [1]: 0.019 µg/mL

Structure (SMILES): CCCCCCSc1ncnc2c1cnn2C1O[C@H](CO)[C@@H](O)[C@H]1O (stereo partly specified)
- No. of chicks [3]: 0
- No. of chicks [4]: 5
- No. of chicks [5]: 2
- No. of chicks [6]: 0
- minimal effective concentration [1]: 0.019 µg/mL

Structure (SMILES): CC(C)Sc1ncnc2c1cnn2C1O[C@H](CO)[C@@H](O)[C@H]1O (stereo partly specified)
- No. of chicks [9]: 0
- minimal effective concentration [1]: 0.019 µg/mL

Structure (SMILES): CCOP(=O)(CCSc1ncnc2c1cnn2C1O[C@H](CO)[C@@H](O)[C@H]1O)OCC (stereo partly specified)
- No. of chicks [4]: 1
- minimal effective concentration [1]: 5 µg/mL

Structure (SMILES): CCCCCCCSc1ncnc2c1cnn2C1O[C@H](CO)[C@@H](O)[C@H]1O (stereo partly specified)
- No. of chicks [7]: 1
- minimal effective concentration [1]: 0.31 µg/mL

Structure (SMILES): CSc1nc(SC)c2ncn(C3O[C@H](CO)[C@@H](O)[C@H]3O)c2n1 (stereo partly specified)
- minimal effective concentration [1]: > 50 µg/mL

Structure (SMILES): CC(=O)CSc1ncnc2c1cnn2C1O[C@H](CO)[C@@H](O)[C@H]1O (stereo partly specified)
- No. of chicks [4]: 0
- minimal effective concentration [1]: > 20 µg/mL

Structure (SMILES): CCCSc1ncnc2c1cnn2C1O[C@H](CO)[C@@H](O)[C@H]1O (stereo partly specified)
- No. of chicks [3]: 0
- No. of chicks [11]: 1
- No. of chicks [7]: 4
- No. of chicks [6]: 0
- minimal effective concentration [1]: 0.019 µg/mL

Structure (SMILES): Sc1ncnc2nc[nH]c12 [MERCAPTOPURINE ANHYDROUS]
- minimal effective concentration [1]: > 20 µg/mL

Structure (SMILES): Nc1nc(=S)c2ncn([C@@H]3O[C@H](CO)[C@@H](O)[C@H]3O)c2[nH]1 [THIOGUANOSINE]
- minimal effective concentration [1]: > 50 µg/mL

Structure (SMILES): OC[C@H]1O[C@@H](n2cnc3c(S)ncnc32)[C@H](O)[C@@H]1O [THIOINOSINE]
- minimal effective concentration [1]: > 20 µg/mL

Structure (SMILES): Sc1ncnc2[nH]ncc12 [TISOPURINE]
- No. of chicks [13]: 0
- minimal effective concentration [1]: > 20 µg/mL
